In the library only some 3.2% were active in any assay of this set; here they are far more common.
OX1R antag-1: OX1R (HCRTR1) antagonists, primary screen, fluorescence, CHO/OX1R cells, Fluo-8 calcium, orexin A; Fluo-8 calcium fluorescence; AID 434989, 2010; actives 0.43% (n = 330,000); inhibition, % at 5 µM;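 active = inhibition above its plate's threshold, mean inhibition of all tested compounds on the plate plus 3 SD, cut at about 37% in these data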;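 also: 0% = orexin A challenge wells and 100% = SB-334867-A antagonist wells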
CHO parental Ca: ATP-evoked calcium signal inhibitors, parental CHO, primary screen, counter-screen for OX1R antagonist project, cell-based, fluorescence, Fluo-8 calcium dye; parental CHO-K1, ATP-induced calcium, Fluo-8 fluorescence; AID 463079, 2010; actives 0.63% (n = 330,000); inhibition, % at 5.6 µM;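 active = inhibition above that plate's mean sample inhibition plus 3 SD, cut at about 26% in these data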;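 also: 0% = ATP-challenged DMSO wells and 100% = DMSO wells without ATP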
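Material: Parental CHO cells | Reagent: ATP | Compound dosing: Single nominal dose of 5.6 µM per compound | Detection: Intracellular calcium via Fluo-8 no-wash fluorescent dye | Read-out: % inhibition of ATP-induced calcium mobilization | Benchmarks: Low control ATP plus DMSO, high control DMSO only | Replicates: Singlicate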
TRPN1 ag: zebrafish TRPN1 channel agonists, primary screen, cell-based, HEK293, calcium fluorescence | transient receptor potential cation channel N1 (TRPN1/NompC), Danio rerio | activation, % at 3 µM | HEK293 zebrafish TRPN1-YFP, Fluo-8 calcium fluorescence; 100% = response to 87 µM carbachol | actives 0.18% (n = 220,000);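 active = activation above its plate's cutoff, the mean activation of test wells on that plate plus 3 SD, cut at about 19% in these data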;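 also: 0% = DMSO alone and 100% = 87 µM carbachol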
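Control set: carbachol 87 µM as high control, DMSO as low control; system: HEK293 stable line with zebrafish TRPN1-YFP; read-out: % activation versus carbachol response; detection: intracellular calcium fluorescence with Fluo-8; doses: single test compound dose, 3 µM nominal, 0.3% DMSO; schedule: dye 1 h 37 °C plus 30 min RT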
TRPML3 agonist: human TRPML3 channel agonists, primary screen, cell-based, HEK293 TRPML3-YFP, Fluo-8 calcium fluorescence, 3 µM. activation, % at 3 µM. Mucolipin-3 (Homo sapiens), Q8TDD5. 100% = the carbachol control signal. actives 0.29% (n = 220,000);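 active = activation above its plate's cutoff, the mean activation of the plate's test wells plus 3 SD, cut at about 12% in these data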;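 also: 0% = DMSO only wells and 100% = carbachol wells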
Target sequence (Q8TDD5 whole entry, looked up): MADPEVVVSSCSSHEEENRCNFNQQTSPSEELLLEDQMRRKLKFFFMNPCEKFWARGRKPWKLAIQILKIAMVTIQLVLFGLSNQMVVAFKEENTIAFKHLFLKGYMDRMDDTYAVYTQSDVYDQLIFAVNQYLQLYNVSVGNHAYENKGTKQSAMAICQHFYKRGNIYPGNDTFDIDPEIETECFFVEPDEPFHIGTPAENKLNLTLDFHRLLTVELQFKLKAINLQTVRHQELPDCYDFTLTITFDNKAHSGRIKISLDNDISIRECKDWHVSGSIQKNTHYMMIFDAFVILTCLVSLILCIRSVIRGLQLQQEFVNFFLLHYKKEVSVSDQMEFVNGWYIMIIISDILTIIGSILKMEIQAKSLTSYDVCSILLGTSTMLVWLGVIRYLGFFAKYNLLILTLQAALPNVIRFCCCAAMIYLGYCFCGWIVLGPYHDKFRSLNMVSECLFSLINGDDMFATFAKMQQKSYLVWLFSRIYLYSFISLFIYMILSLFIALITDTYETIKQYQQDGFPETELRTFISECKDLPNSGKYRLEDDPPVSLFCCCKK
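Material: HEK293 cells stably carrying human TRPML3-YFP; compound dosing: single dose, 3 µM final nominal compound, 0.3% DMSO final; incubation: 1-h 37 °C dye load, 5-s basal, 120-s post-compound reads; technique: Fluo-8 intracellular calcium fluorescence, excitation 470-495 nm, emission 515-575 nm; read-out basis: percent activation from peak-to-basal fluorescence ratio, scaled between DMSO and carbachol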
GPR7 antagonist: GPR7 receptor antagonists, primary screen, cell-based, fluorescence, single concentration; Neuropeptides B/W receptor type 1 (Homo sapiens), P48145; GPR7-expressing cells, fluorescence antagonist assay; inhibition, % at 4.4 µM; actives 1.1% (n = 290,000); AID 1861, 2009; in the data active = inhibition above about 16%, passing the limit was not always enough;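 also: cells stimulated with the agonist NPW; 0% = agonist with vehicle and 100% = vehicle without agonist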
OX1R antag-2: antagonists of human orexin 1 receptor (OX1R); Orexin/Hypocretin receptor type 1 (Homo sapiens), O43613; OX1R-expressing cells, FRET antagonist read-out; inhibition, % at 6.6 µM; actives 1.8% (n = 330,000); AID 485270, 2010; in the data active = inhibition mostly above about 38%, no sharp cut-off; inactive = mostly below about 40%;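 also: 0% = agonist challenge alone and 100% = reference antagonist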
* hit, by the source's call.

Screening O=C(/C=C/c1c[nH]c2ccccc12)c1ccccc1 returned OX1R antag-1 12, CHO parental Ca 2, TRPN1 ag -1, TRPML3 agonist 0, GPR7 antagonist -5 and OX1R antag-2 53.
O=C(Nc1ccccc1)Nc1n[nH]c2nnc(-c3ccccc3)c(-c3ccccc3)c12 was read as OX1R antag-1 -25, CHO parental Ca -13, GPR7 antagonist -7 and OX1R antag-2 11.
For O=C(N/N=C\c1cn(-c2ccccc2)nc1-c1ccccc1)c1ccc2c(c1)OCO2 the results were OX1R antag-1 -5, CHO parental Ca -15, TRPN1 ag 1, TRPML3 agonist 0, GPR7 antagonist 1 and OX1R antag-2 77*.
C/C(=N\NC(=O)c1nnn(-c2nonc2N)c1-c1ccc2c(c1)OCO2)c1ccc(C)cc1 was read as OX1R antag-1 2, CHO parental Ca -3, GPR7 antagonist -9 and OX1R antag-2 28.
O=C(CC1C(=O)NCCN1C(=O)Nc1ccc(Cl)cc1)Nc1ccc(F)cc1 (centres undefined) was read as OX1R antag-1 -13, CHO parental Ca -1, TRPN1 ag 2, TRPML3 agonist 1, GPR7 antagonist 18 and OX1R antag-2 13.
CCN(CC)C(=S)NC(=O)c1cc(OC)c(OC)c(OC)c1 was read as OX1R antag-1 0, CHO parental Ca 5, TRPN1 ag 2, TRPML3 agonist 1, GPR7 antagonist -3 and OX1R antag-2 25.
For COc1ccc(CN(CCC(C)C)S(=O)(=O)c2ccccc2Br)c(OC)c1 the results were OX1R antag-1 42, CHO parental Ca -27 and OX1R antag-2 38*.
`CCOC(=O)/C=C/C(=O)Nc1ccc(Oc2ccccc2)cc1` gave OX1R antag-1 33, CHO parental Ca 44*, TRPN1 ag 6, TRPML3 agonist 4, GPR7 antagonist 20 and OX1R antag-2 10.
`CCOc1ccc(NC(=O)c2ccco2)c([N+](=O)[O-])c1` gave OX1R antag-1 -16, CHO parental Ca -13, TRPN1 ag -1, TRPML3 agonist 1, GPR7 antagonist -4 and OX1R antag-2 44.
Screening COc1cc(OC)cc(C(=O)OCCCOC(=O)c2cc(OC)cc(OC)c2)c1 returned OX1R antag-1 -9, CHO parental Ca -23, GPR7 antagonist -10 and OX1R antag-2 52.
`Cc1ccsc1C(=O)C1CCCN(Cc2cccn2-c2ccc(Cl)cn2)C1` (centres undefined) gave OX1R antag-1 -19, CHO parental Ca -9, TRPN1 ag -2, TRPML3 agonist 0, GPR7 antagonist 39* and OX1R antag-2 17.
Cc1ccc(NC(=O)CCn2c(=O)c3cccn3c3ccccc32)c(C)c1 was read as OX1R antag-1 -30, CHO parental Ca -11, GPR7 antagonist -7 and OX1R antag-2 8.
O=C(CCCN1C(=O)/C(=C/c2ccco2)SC1=S)Nc1cccc(C(=O)O)c1 was read as OX1R antag-1 -1, CHO parental Ca -5, TRPN1 ag 3, TRPML3 agonist 1, GPR7 antagonist -1 and OX1R antag-2 61*.
Screening CC(NCc1ccccc1Cl)C(=O)Nc1ccc(C#N)cc1 (centres undefined) returned OX1R antag-1 -19, CHO parental Ca -16, TRPN1 ag 0, TRPML3 agonist 0, GPR7 antagonist 18* and OX1R antag-2 4.
Nc1ccc(C(=O)OCCCc2nc3cc4ccccc4cc3[nH]2)cc1 was read as OX1R antag-1 -12, CHO parental Ca -10, TRPN1 ag -2, TRPML3 agonist -1, GPR7 antagonist -2 and OX1R antag-2 41*.
Screening O=C1CN(/N=C/c2ccc([N+](=O)[O-])o2)C(=O)N1 returned OX1R antag-1 1, CHO parental Ca 0, TRPN1 ag 1, TRPML3 agonist 1, GPR7 antagonist -15 and OX1R antag-2 84*.
Screening O=C(Nc1cccc2c1CCCC2)c1ccccc1Br returned OX1R antag-1 14, CHO parental Ca 44*, GPR7 antagonist -13 and OX1R antag-2 0.
For O=C(OCC(=O)N1CCCCC1)c1ccc2c(c1)C(=O)N(Cc1ccco1)C2=O the results were OX1R antag-1 -7, CHO parental Ca -16 and OX1R antag-2 33*.
`CCN1/C(=C/c2ccc3ccccc3[n+]2CC)C=Cc2ccccc21` gave OX1R antag-1 27, CHO parental Ca 71*, TRPN1 ag -1, TRPML3 agonist 0, GPR7 antagonist 53* and OX1R antag-2 100*.
`CCOc1ccc(S(=O)(=O)N2CCC(C(=O)NCCc3ccccc3)CC2)cc1` gave OX1R antag-1 -2, CHO parental Ca -4, GPR7 antagonist -6 and OX1R antag-2 4.
COc1ccccc1N(C)S(=O)(=O)c1ccc(C(=O)NCCc2ccc(F)cc2)cc1 was read as OX1R antag-1 -21, CHO parental Ca -3, GPR7 antagonist 0 and OX1R antag-2 21.
For COCCN(CC(=O)Nc1ccccc1C(F)(F)F)C(=O)/C=C/c1cc(Cl)c2c(c1)OCO2 the results were OX1R antag-1 -17, CHO parental Ca -37 and OX1R antag-2 0.
`COC(=O)C1=C(C(=O)OC)[C@]2([C@H]3CCCCN[C@@H](Cc4ccccc4)C(=O)N3Cc3ccccc3)C=C[C@H]1O2` gave OX1R antag-1 1, CHO parental Ca -23 and OX1R antag-2 17.
CSc1ccccc1NC(=O)c1cc(-c2cccs2)on1 was read as OX1R antag-1 -10, CHO parental Ca -8, TRPN1 ag 0, TRPML3 agonist 1, GPR7 antagonist -2 and OX1R antag-2 54*.
For O=C1NC(=O)c2cc([N+](=O)[O-])cc3cccc1c23 the results were GPR7 antagonist -8.
For N#CC1=C(N)OC2=C(C(=O)CCC2)C1c1cc2c(cc1Br)OCO2 (centres undefined) the results were OX1R antag-1 -19, CHO parental Ca -4, GPR7 antagonist 0 and OX1R antag-2 6.
